Measured values published in article PMC8451793 (Journal of Orthopaedic Research, 2020).

Legend:
hMSCs and rTDSCs = experiment: Tenocyte differentiation, immunostaining for tenocyte markers; assay type: cell-based, human, rat
Outline: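 Cells incubated at 37°C, 5% CO2 with test compound across a dose range or DMSO; rTDSCs treated 4 days (representative images at 1.5 μM). Fixed and immunostained for SCXA, TNMD, TNC, MKX, THBS4 and type I/III collagens; secondary antibody alone as negative control; BMP + FGF as positive control. High-content imaging; percent of total cells marker-positive; n = 4, mean ± SD.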

[1] = tested on: CLK-mediated phosphorylation of SRSF1, SRSF4, SRSF5, SRSF6 in rTDSCs and hMSCs; experiment: Western blot of phospho-SRSFs; assay type: cell-based, human, rat
Outline: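 rTDSCs treated with test compound or DMSO for 24 h at 37°C, 5% CO2. Total protein extracted in RIPA buffer. Phospho-SRSF levels detected by Western blot with specific primary and secondary antibodies.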

COc1ccc2c(c1)[nH]c1c(C)nccc12 [harmine]
Potency in promoting tenocyte differentiation relative to SM04755 (hMSCs and rTDSCs): less potent than SM04755 | CLK-mediated phosphorylation of SRSF1, SRSF4, SRSF5 and SRSF6 [1]: no effects
